# Assays:
# [1] = Toxicity in human SKBR3 cells after 48 hrs by MTT assay; format: cell-based; settings: sk-br-3, 48 h
# In short: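 SK-BR-3 cells were grown in RPMI 1640 with 10% FCS, NEAA and penicillin/streptomycin, no insulin, at 37 °C, 5% CO2. Cells were seeded at 0.055×10^6/ml, and 24 h later compounds were added at 0.1–100 µM final (PBS for controls). MTT was added for 1 h, formazan dissolved in DMSO, A540 read; outer wells were excluded. Values are % of control ± SD.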
# Clupea [2] = experiment: Effect on thermal melting point of herring testes DNA at 10 uM
# In short: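 Herring testes DNA at 100 µM with 10 µM polyamine in 10 mM NaCl. Absorbance read at 260 nm while heating at 0.4 °C/min from 25–98 °C. The system equilibrated 15 min before the first reading, then readings were taken each degree (2 s averaging). Tm was taken from the peak of the first-derivative curve. pH was checked before and after polyamine addition.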
# Clupea [3] = experiment: Effect on thermal melting point of herring testes DNA at 100 uM
# HCC1937 = experiment: Toxicity in human HCC1937 cells after 48 hrs by MTT assay; format: cell-based; settings: hcc1937, 48 h
# In short: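 HCC1937 cells were grown in MEM α with 10% heat-inactivated FCS, NEAA, gentamycin, EGF 20 ng/ml and insulin, at 37 °C, 5% CO2. Plateau-phase cells were seeded at 0.055×10^6/ml and compounds added after 24 h at 0.1–100 µM final. Controls got PBS. MTT was added for 1 h, formazan dissolved in DMSO, A540 read. Values are % of control ± SD.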
# Clupea [4] = experiment: Effect on thermal melting point of herring testes DNA at 1 uM
# [5] = Toxicity in human L56BrC1 cells after 48 hrs by MTT assay; format: cell-based
# In short: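 L56Br-C1 cells were grown in RPMI 1640 with 10% heat-inactivated FCS, NEAA, insulin and penicillin/streptomycin, at 37 °C, 5% CO2. After seeding at 0.055×10^6 cells/ml and 24 h growth, compounds were added at 0.1, 1, 10 or 100 µM final; controls received PBS. After 1 h MTT, formazan was dissolved in DMSO and A540 read. Results are % of control ± SD.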
# Clupea [6] = experiment: Effect on thermal melting point of herring testes DNA at 50 uM
SMILES,Activity [1],Tm (Clupea [2]) [°C],ΔTm (Clupea [2]) [°C],Tm (Clupea [3]) [°C],ΔTm (Clupea [3]) [°C],Activity (HCC1937),Tm (Clupea [4]) [°C],ΔTm (Clupea [4]) [°C],Activity [5],Tm (Clupea [6]) [°C],ΔTm (Clupea [6]) [°C]
NCCCN(CCCN)CC(=O)O,Non-toxic,61,-4,50,-15,Non-toxic,62,-3,Non-toxic,,
C#CCNC(=O)CN(CCCN)CCCN,Non-toxic,58,-7,51,-14,Non-toxic,,,Non-toxic,52,-13
NCCCN(CCCN)CC(=O)NCC#Cc1cn([C@@H]2O[C@H](CO)[C@@H](O)[C@H]2O)c(=O)[nH]c1=O,Non-toxic,66.5,1.5,,,Non-toxic,,,Non-toxic,,
NCCCNCCCN [NORSPERMIDINE],Non-toxic,77,12,,,Non-toxic,,,Non-toxic,,
NCCCN(CCCN)CC(=O)NCC#Cc1nc(N)c2ncn([C@@H]3O[C@H](CO)[C@@H](O)[C@H]3O)c2n1,Non-toxic,66,1,,,Non-toxic,,,Non-toxic,,

# Reference: ChEMBL document CHEMBL1140487, “Construction of polyamine-modified uridine and adenosine derivatives--evaluation of DNA binding capacity and cytotoxicity in vitro” (Bioorg Med Chem, 2007)
